# Only some compounds are listed: those with a hit (about 2.1% of all), similar ones and a draw of the others.
# STEP inh: STEP (human) phosphatase inhibition. recombinant STEP, OMFP fluorogenic substrate, fluorescence. P54829. hit rate 0.25% among 360,000. inhibition, % at 20 µM;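 active = inhibition at 20 µM, scaled per plate between control wells, above about 37%, limit read from the data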;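 note: 0% = DMSO with enzyme and substrate and 100% = substrate only without enzyme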
# Target sequence (P54829 whole entry, looked up): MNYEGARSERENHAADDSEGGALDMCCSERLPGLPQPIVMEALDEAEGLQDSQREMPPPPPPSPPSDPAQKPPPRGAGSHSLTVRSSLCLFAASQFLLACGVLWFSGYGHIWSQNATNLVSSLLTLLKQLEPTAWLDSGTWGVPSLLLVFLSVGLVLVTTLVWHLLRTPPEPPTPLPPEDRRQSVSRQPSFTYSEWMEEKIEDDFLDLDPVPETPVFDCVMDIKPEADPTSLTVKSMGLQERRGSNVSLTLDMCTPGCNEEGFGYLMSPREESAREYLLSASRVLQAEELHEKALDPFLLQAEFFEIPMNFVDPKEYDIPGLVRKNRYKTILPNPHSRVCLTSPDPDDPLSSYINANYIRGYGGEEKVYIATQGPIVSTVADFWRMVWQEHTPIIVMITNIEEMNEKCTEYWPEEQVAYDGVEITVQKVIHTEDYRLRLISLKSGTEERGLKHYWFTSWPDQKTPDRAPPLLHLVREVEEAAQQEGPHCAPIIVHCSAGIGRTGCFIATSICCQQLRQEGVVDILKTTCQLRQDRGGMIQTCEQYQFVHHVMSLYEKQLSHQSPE
#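 System: isolated STEP enzyme; schedule: 20 min enzyme reaction at room temperature, protected from light; medium: Bis-Tris buffer pH 6.0, 2.5 mM DTT, 0.005% Tween 20; signal: fluorescence, 480/540 nm; dosing: single compound dose of 20 µM, 1% DMSO final; also added: OMFP substrate, 25 µM final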
# SUMO1-SIM PPI: SUMO1-SIM interaction modulation; P63165; SUMO1 binding to a labelled peptide, TR-FRET, 1 h; inhibition, % at 20 µM; hit rate 0.33% among 360,000; AID 602429; in the data active = inhibition above about 37%
# Scp1 inh: inhibitors of human Scp-1 phosphatase. hit rate 0.88% among 340,000. Q9GZU7. inhibition, % at 20 µM. Recombinant Scp1, phosphopeptide, malachite green phosphate absorbance;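 active = inhibition above about 50% at 20 µM, limit read from the data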;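 note: plate controls were DMSO wells with enzyme for no effect and wells lacking enzyme for full effect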
#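 Material: truncated SCP-1 phosphatase (76-261aa) / Buffer or medium: 50 mM Tris acetate pH 5.5, 0.005% Tween-20, 10 mM MgCl2 / Compound dosing: one concentration, 20 µM, with 1.0% DMSO / Incubation: 45 min room-temperature reaction, 5 min colour, 30 min stabiliser / Detection: colorimetric free-phosphate detection, absorbance 630 nm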
# DNMT1 block: blocks human DNA methyltransferase DNMT1; P26358; DNMT1 molecular beacon, Hinp1I cleavage, fluorescence; inhibition (reported as % activation of signal), % at 10 µM; hit rate 0.83% among 360,000; in the data active = inhibition above about 50%
# LMPTP inh: LMPTP (human) inhibition | P24666 | recombinant LMPTP-A, OMFP fluorogenic substrate, fluorescence intensity | inhibition, % at 20 µM | hit rate 0.22% among 360,000 | AID 651560;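 active = compounds that cut the enzyme signal by at least half of the control window in the single-dose screen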;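 note: plate controls were DMSO wells with enzyme plus substrate for no effect and substrate without enzyme for full effect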
# Target sequence (P24666 whole entry, looked up): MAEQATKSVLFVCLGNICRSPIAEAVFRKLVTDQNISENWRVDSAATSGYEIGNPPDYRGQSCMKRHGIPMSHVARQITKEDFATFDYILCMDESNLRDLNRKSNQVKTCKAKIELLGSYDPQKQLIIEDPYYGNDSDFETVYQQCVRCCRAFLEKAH
#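 Test system – LMPTP-A phosphatase enzyme · Quantity – 0.625 nM LMPTP-A final · Reagent – OMFP substrate, 400 µM final · Dosing – one test concentration per compound, 20 µM, with 3% DMSO overall · Timing – 50 min enzyme reaction at room temperature, protected from light · Detection – fluorescence intensity · Controls – substrate-only low control, DMSO enzyme-plus-substrate high control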
# GRK2 inh: inhibitors of human GRK2 displacing RNA aptamer; P25098; bead flow cytometry, FAM-aptamer displacement from GRK2; inhibition of aptamer binding, % at 10 µM; hit rate 0.59% among 330,000;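 active = inhibition of aptamer binding above 40%, roughly 3 SD of noise, on plates passing a quality check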;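 note: median bead fluorescence of bound FAM aptamer so fluorescent compounds give negative values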
# Scp1 confirm: Scp-1 (human) inhibition, single-dose confirmed. recombinant SCP-1 catalytic domain, phosphate release, malachite green absorbance. AID 540281. hit rate 61% among 2,500. inhibition, % at 20 µM. shares compounds with Scp1 inh;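 note: plate controls were DMSO with enzyme for no effect and buffer wells lacking enzyme for full effect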
# MG interference: counter-screen for Scp-1 inhibitors: colorimetric interference; Colorimetric interference counterscreen, malachite green absorbance 630 nm; 2,500 tested, under 10 active; shares compounds with Scp1 inh; apparent inhibition (interference), % at 20 µM;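 note: compounds added after enzyme reaction finished so only phosphate colour detection is probed; plate controls were DMSO wells with completed Scp-1 reaction for no effect and substrate wells lacking enzyme for full effect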
# Scp-1 Tm shift: binds human Scp-1, shifting its melting temperature. shares compounds with Scp1 inh. Recombinant SCP1, Sypro Orange thermal shift Tm. thermal shift relative to vanadate control, % at 40 µM. hit rate 25% among 1,500. AID 540329;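 active = substances whose mean melting-temperature shift, as a percentage of the reference inhibitor's shift, reaches about 5.3%, limit read from the data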;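 note: 0% = Tm of DMSO wells and 100% = Tm with sodium orthovanadate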
# DNMT1 confirm: confirmation of human DNMT1 inhibitors. shares compounds with DNMT1 block. DNMT1 molecular beacon HinP1I cleavage, fluorescence. inhibition, % at 10 µM. hit rate 8% among 2,300. AID 602385;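 active = average inhibition of at least 30% in the single-concentration confirmation test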
# Beacon interf: beacon fluorescence artifact counter-screen | shares compounds with DNMT1 block | DNMT1 molecular beacon spectral interference counterscreen, fluorescence 485/520 | activation (fluorescence interference), % at 10 µM | hit rate 1% among 2,300 | AID 602387;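 active = activation of at least 30% at 10 µM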;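 note: DNMT1 catalytic domain with a HinP1I cleavage step and a FAM/dabcyl DNA beacon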
# STEP inh conf: confirmation of human STEP phosphatase inhibitors. shares compounds with STEP inh. recombinant STEP, OMFP fluorogenic substrate, fluorescence. inhibition, % at 20 µM. hit rate 32% among 520; call rule not given here;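 note: 0% = enzyme with substrate plus DMSO and 100% = substrate without enzyme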
# Starred values were filed as active, the others as inactive; nt = not tested or not shown.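 Rule for the calls, unless noted: active = inhibition of at least 30% at 20 µM; inactive = the rest.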
SMILES,STEP inh,SUMO1-SIM PPI,Scp1 inh,DNMT1 block,LMPTP inh,GRK2 inh,Scp1 confirm,MG interference,Scp-1 Tm shift,STEP inh conf,others
Cc1cccc(C)c1NC(=O)NC1(C(=O)N2CCCC2)CCCCC1,1,2,-8,2,-1,0,nt,nt,nt,nt,
COCc1cc(C)n(CC(=O)N/N=C/c2ccc(-c3ccc(Cl)c(C(=O)O)c3)o2)c(=O)c1C#N,3,15,66*,58*,-1,29,63*,-13,5,nt,DNMT1 confirm=5;Beacon interf=-2
CCN(c1ccccc1)S(=O)(=O)c1cc(C(=O)OC(C)C(=O)Nc2ccc3c(c2)OCCO3)ccc1C (stereo not drawn),41*,6,81*,29,23,10,63*,-16,7.5*,59*,
O=C(N/N=C/c1ccc(OC(=O)c2ccc3c(c2)OCO3)cc1)c1cncc(Br)c1,99*,-3,94*,117*,86*,0,86*,-13,-26,11,DNMT1 confirm=4;Beacon interf=-9
FC(F)(F)c1ccc(Nc2nnnc3ccccc23)cc1,97*,-8,73*,-2,51*,0,62*,-13,-24,-8,
COc1cccc2cc(C(=O)Nc3cccc(C)n3)c(=O)oc12,56*,-12,102*,74*,-3,0,60*,-6,-3,-1,DNMT1 confirm=2;Beacon interf=3
CC12CCC(O)CC1=CCC1C2CCC2(C)C(c3ccn[nH]3)CCC12 (stereo not drawn),-6,2,1,-5,-1,nt,nt,nt,nt,nt,
Cc1[nH]c2ccccc2c1N=Nc1cc(C(=O)O)cc(C(=O)O)c1,4,-14,52*,4,1,0,-7,-19,nt,nt,
CCN(C(=O)CSc1nc2ccc(Cl)cc2[nH]1)C1CCS(=O)(=O)C1 (stereo not drawn),-2,3,0,-10,0,0,nt,nt,nt,nt,
COc1ccc(Cn2c(-c3ccco3)nc3c(c(=O)c4ccccc4n3C)c2=O)cc1,80*,45*,91*,16,69*,2,17,8,nt,4,
COc1cc2c(cc1OC)C(C)N(C(C)=O)CC2 (stereo not drawn),-3,1,0,-1,-1,0,nt,nt,nt,nt,
O=C(O)C(S)C(S)C(=O)O (stereo not drawn),50*,23,96*,86*,40,12,65*,-15,-2,101*,
NC(=O)Cc1ccc(C(=O)CSc2nnc(-c3ccncc3)n2C2CC2)s1,0,15,79*,78*,57*,0,82*,5,7.0*,nt,DNMT1 confirm=8;Beacon interf=-1
CC(C)(C)c1ccc(C(=O)NCCC(=O)NCc2cccs2)cc1,0,1,-5,12,0,2,nt,nt,nt,nt,
CN(C(=O)c1ccc(NC(=O)C2CCCN(C(=O)OC(C)(C)C)C2)cc1)C1CCC1 (stereo not drawn),-1,-1,1,2,-1,4,nt,nt,nt,nt,
CCc1nnc(NC(=O)CSc2ccc(-c3ccco3)nn2)s1,-5,1,-5,4,-2,10,nt,nt,nt,nt,
CCN(CC)C(=O)[C@H]1C[C@H](CC(=O)NCCc2ccccn2)C(=O)N2CCc3c([nH]c4cc(CCC(=O)N(C)C)ccc34)[C@]12C,-1,-7,7,4,-11,0,nt,nt,nt,nt,
O=C(/C=C/c1ccccc1Cl)Nc1ccc2c(c1)C(=O)NC2=O,95*,37,101*,65*,71*,3,85*,-11,6.8*,19,DNMT1 confirm=6;Beacon interf=3
COc1ccc(S(=O)(=O)Cc2ccc(C(=O)O)o2)cc1,2,0,0,3,-1,0,nt,nt,nt,nt,
S=c1nc[nH]c2c1ncn2C1CCCC1,-2,1,-11,-1,-2,2,nt,nt,nt,nt,
O=C(O)CC/C(=N\Nc1ccc(S(=O)(=O)N2CCCC2)cc1[N+](=O)[O-])c1cccs1,97*,-25,63*,-6,6,nt,57*,-4,16*,83*,
CCCCCCc1cc2cc(C(=O)Nc3ccccc3OC)c(=O)oc2cc1O,-5,2,-4,34,-3,0,nt,nt,nt,nt,
CCc1ccc(N=C2NC(=O)/C(=C/c3ccc(OCC(=O)O)cc3)S2)cc1,41*,-11,74*,5,1,0,42*,-13,-5,71*,
CCNC(=O)CC1C(=O)N(CC)C(=S)N1NC(=O)c1cccnc1 (stereo not drawn),-4,3,-9,3,-1,0,nt,nt,nt,nt,
COC(C[C@@H](O)[C@H](C)[C@@H](O)COCc1ccccc1)OC,0,-1,-2,3,-1,nt,nt,nt,nt,nt,
SMILES,STEP inh,SUMO1-SIM PPI,Scp1 inh,DNMT1 block,LMPTP inh,GRK2 inh,Scp1 confirm,MG interference,Scp-1 Tm shift,STEP inh conf,others
COc1cc(C(C2=C(O)CC(C)(C)CC2=O)C2C(=O)CC(C)(C)CC2=O)cc(OC)c1OC (stereo not drawn),0,1,-7,-1,0,1,nt,nt,nt,nt,
Cc1ccc(NC(=O)CSc2nc(-c3ccco3)nc3cc(=O)[nH]n23)c(Cl)c1,9,11,71*,33,4,5,48*,-15,-2,nt,
O=C(COC(=O)CCc1c[nH]c2ccccc12)Nc1ccccc1C(F)(F)F,5,-3,-8,-1,0,1,nt,nt,nt,nt,
Cn1c2ccccc2c(=O)c2c(=O)n(-c3ccc(F)cc3)c(-c3cccs3)nc21,44*,-21,101*,-2,47,0,54*,-13,-4,17,
Cc1ccc(S(=O)(=O)N2C[C@H]3n4c(=O)ccc(=O)n4C[C@H](OC(=O)NCc4ccccc4F)[C@@]3(O)C2)cc1,1,1,nt,0,-1,nt,nt,nt,nt,nt,
N#CC(C#N)=Cc1cccn1-c1ccc(C(=O)O)cc1,24,-6,70*,101*,7,0,61*,-13,1,nt,DNMT1 confirm=21;Beacon interf=-1
COC(=O)COc1ccc2oc(=O)cc(-c3cc4cccc(OC)c4o3)c2c1,75*,40*,75*,44,61*,0,56*,-27,-21,10,

# Screening results deposited in PubChem BioAssay by several laboratories.
